Type in all cases: functional
Test [1] has as its system Hepatocyte. As to the kind of experiment: Hepatoprotective activity in mouse hepatocytes assessed protection against D-galactosamine/TNFalpha-induced cell death at 100 uM administered before 30 mins of TNFalpha challenge measured after 18 hrs. In short, it runs like this: (§1)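 Primary mouse hepatocytes, isolated by collagenase perfusion, were cultured in William's E medium with 10% calf serum, dexamethasone and insulin at 1.5×10^4 cells/well. TNF-α (100 ng/mL) was added 30 min later. Viability was read by MTT after 18 h. Values are mean ± SD, n = 4 (normal and control n = 8), with Student's t-test versus control.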

In test [2] the test system is Hepatocyte. Briefly: Hepatoprotective activity in mouse hepatocytes assessed inhibition of D-galactosamine/TNFalpha-induced cell death at 100 uM administered before 30 mins of TNFalpha challenge measured after 18 hrs. In short, it runs like this:
as §1

Test [3] concerns Hepatocyte. As to the kind of experiment: Hepatoprotective activity in mouse hepatocytes assessed inhibition of D-galactosamine/TNFalpha-induced cell death dosed administered before 30 mins of TNFalpha challenge measured after 18 hrs. In short, it runs like this: as §1
The subject of test [4] is Hepatocyte. As to the kind of experiment: Hepatoprotective activity against D-galactosamine/TNFalpha-induced cell death in mouse hepatocytes assessed cell survival rate at 50 uM administered before 30 mins of TNFalpha challenge measured after 18 hrs by MTT assay. A digest of the protocol: as §1
Test [5] deals with Hepatocyte. As to the kind of experiment: Hepatoprotective activity in mouse hepatocytes assessed inhibition of D-galactosamine/TNFalpha-induced cell death at 200 uM administered before 30 mins of TNFalpha challenge measured after 18 hrs. In short, it runs like this: as §1
Test [6] relates to Hepatocyte. Briefly: Hepatoprotective activity against D-galactosamine/TNFalpha-induced cell death in mouse hepatocytes assessed cell survival rate at 100 uM administered before 30 mins of TNFalpha challenge measured after 18 hrs by MTT assay. In short, it runs like this:
as §1
A general note: Tetrazolium dyes change colour on reduction, which living cells bring about.

Test [7] deals with Hepatocyte. As to the kind of experiment: Hepatoprotective activity in mouse hepatocytes assessed inhibition of D-galactosamine/TNFalpha-induced cell death at 50 uM administered before 30 mins of TNFalpha challenge measured after 18 hrs. In short, it runs like this: as §1
In test [8] the test system is Hepatocyte. Briefly: Hepatoprotective activity against D-galactosamine/TNFalpha-induced cell death in mouse hepatocytes assessed cell survival rate at 200 uM administered before 30 mins of TNFalpha challenge measured after 18 hrs by MTT assay. A digest of the protocol:
as §1

Test [9] has as its system Hepatocyte. As to the kind of experiment: Hepatoprotective activity in mouse hepatocytes assessed protection against D-galactosamine/TNFalpha-induced cell death at 50 uM administered before 30 mins of TNFalpha challenge measured after 18 hrs. In short, it runs like this:
as §1

The test system of test [10] is Hepatocyte. As to the kind of experiment: Hepatoprotective activity in mouse hepatocytes assessed protection against D-galactosamine/TNFalpha-induced cell death at 200 uM administered before 30 mins of TNFalpha challenge measured after 18 hrs. A digest of the protocol: as §1

The values that follow come from ChEMBL document CHEMBL1150813, “Triterpene saponins from Vietnamese ginseng (Panax vietnamensis) and their hepatocytoprotective activity” (J Nat Prod, 2001).

With `CC1(C)[C@@H](O[C@H]2O[C@H](C(=O)O)[C@@H](O)[C@H](O)[C@H]2O[C@@H]2O[C@H](C(=O)O)[C@@H](O)[C@H](O)[C@H]2O)CC[C@]2(C)[C@H]3C(=O)C=C4[C@@H]5C[C@@](C)(C(=O)O)CC[C@]5(C)CC[C@@]4(C)[C@]3(C)CC[C@@H]12` [GLYCYRRHIZIN], the Activity worked out at 4.8% in the test on Hepatocyte [1], 1% in the test on Hepatocyte [9] and 8.7% in the test with Hepatocyte [10]. Besides, the “inhibition (INH)” value in the test on Hepatocyte [2] came out at 11.1%; in the test on Hepatocyte [5], 20.3%; with Hepatocyte [7] it was 11%. Also, the IC50 in the test on Hepatocyte [3] was > 200 µM. Besides, the figures for the Survival in the test with Hepatocyte [4], in the test with Hepatocyte [6] and in the test on Hepatocyte [8] were 33%, 33.4% and 36.2%, respectively.

As to `CC(C)(O)[C@@H]1CC[C@@](C)([C@H]2CC[C@]3(C)[C@@H]2[C@H](O)C[C@@H]2[C@@]4(C)CC[C@H](O)C(C)(C)[C@@H]4[C@@H](O[C@@H]4O[C@H](CO)[C@@H](O)[C@H](O)[C@H]4O)C[C@]23C)O1`, the Activity with Hepatocyte [1] came out at 26.8%; in the test on Hepatocyte [9] it was 13.6%; in the test with Hepatocyte [10], 39%. The entries for the “inhibition (INH)” value in the test with Hepatocyte [2], in the test with Hepatocyte [5] and in the test with Hepatocyte [7] were 62.8%, 91.5% and 31.8%, respectively. Moreover, in the test with Hepatocyte [3], it took 74.8 µM to reach half-maximal inhibition (IC50). In addition, the Survival came to 39.4% with Hepatocyte [4], 48.7% in the test on Hepatocyte [6] and 57.2% in the test on Hepatocyte [8].

With `CC(C)=CCC[C@](C)(O)[C@H]1CC[C@]2(C)[C@@H]1[C@H](O)C[C@@H]1[C@@]3(C)CC[C@H](O)C(C)(C)[C@@H]3[C@@H](O[C@@H]3O[C@H](CO)[C@@H](O)[C@H](O)[C@H]3O)C[C@]12C` [GINSENOSIDE RH1], the Activity with Hepatocyte [1] is given as 15.6%; in the test on Hepatocyte [9], 11.7%; in the test on Hepatocyte [10], 34.3%. Besides, the “inhibition (INH)” value with Hepatocyte [2] is 36.6%; in the test with Hepatocyte [5], 80.5%; with Hepatocyte [7], 27.4%. Further, half-maximal inhibition with Hepatocyte [3] (IC50) was put at 105 µM. The Survival with Hepatocyte [4] is listed as 38.1%; with Hepatocyte [6] it was 40.8%; in the test on Hepatocyte [8] it was 54%.

Regarding `CC(C)(O)[C@@H]1CC[C@@](C)([C@H]2CC[C@]3(C)[C@@H]2[C@H](O)C[C@@H]2[C@@]4(C)CC[C@H](O)C(C)(C)[C@@H]4[C@@H](O)C[C@]23C)O1` [PROTOPANAXATRIOL OXIDE II], the Activity was 22.2% in the test with Hepatocyte [1], 17.9% in the test with Hepatocyte [9] and 92.2% in the test with Hepatocyte [10]. Also, the entries for the “inhibition (INH)” value in the test on Hepatocyte [2], in the test with Hepatocyte [5] and in the test with Hepatocyte [7] were 51.7%, 209.9% and 34.5%, respectively. It took 74 µM to reach half-maximal inhibition with Hepatocyte [3] (IC50). For the same compound, the Survival in the test on Hepatocyte [4] was 40.2%; in the test with Hepatocyte [6], 45.3%; in the test with Hepatocyte [8], 92.6%.

Consider `C=C(C)C(=O)CC[C@](C)(O[C@@H]1O[C@H](CO)[C@@H](O)[C@H](O)[C@H]1O)[C@H]1CC[C@]2(C)[C@@H]1[C@H](O)C[C@@H]1[C@@]3(C)CC[C@H](O)C(C)(C)[C@@H]3[C@@H](O[C@@H]3O[C@H](CO)[C@@H](O)[C@H](O)[C@H]3O)C[C@]12C`, for which the Activity in the test with Hepatocyte [1] is 12%; in the test on Hepatocyte [9] it was 8.2%; with Hepatocyte [10] it was 20.5%. Further, the figures for the “inhibition (INH)” value in the test with Hepatocyte [2], with Hepatocyte [5] and with Hepatocyte [7] were 28.3%, 48.2% and 19.2%, respectively. Besides, the values for the Survival in the test with Hepatocyte [4], with Hepatocyte [6] and in the test with Hepatocyte [8] were 35.6%, 38.4% and 44.3%, respectively.

For `CC(C)(O)[C@@H]1CC[C@@](C)([C@H]2CC[C@]3(C)[C@@H]2[C@H](O)C[C@@H]2[C@@]4(C)CC[C@H](O)C(C)(C)[C@@H]4[C@@H](O[C@@H]4O[C@H](CO)[C@@H](O)[C@H](O)[C@H]4O[C@@H]4OC[C@@H](O)[C@H](O)[C@H]4O)C[C@]23C)O1` [MAJONOSIDE R2], the Activity is 19.3% in the test on Hepatocyte [1], 16% with Hepatocyte [9] and 35.5% with Hepatocyte [10]. Also, the “inhibition (INH)” value in the test on Hepatocyte [2] was determined as 55.2%; in the test with Hepatocyte [5] it was 83.3%; in the test with Hepatocyte [7] it was 37.5%. Also, in the test on Hepatocyte [3], 82.4 µM corresponded to half-maximal inhibition (IC50). In addition, the figures for the Survival in the test with Hepatocyte [4], in the test on Hepatocyte [6] and with Hepatocyte [8] were 41.1%, 46.4% and 54.8%, respectively.

As to `CC(C)=CC/C=C(\C)[C@H]1CC[C@]2(C)[C@@H]1[C@H](O)C[C@@H]1[C@@]3(C)CC[C@H](O)C(C)(C)[C@@H]3[C@@H](O[C@@H]3O[C@H](CO)[C@@H](O)[C@H](O)[C@H]3O)C[C@]12C` [GINSENOSIDE RH4], the Activity in the test with Hepatocyte [1] worked out at 24.8%; in the test on Hepatocyte [9] it was 8%; in the test with Hepatocyte [10], 35.1%. In addition, the results for the “inhibition (INH)” value with Hepatocyte [2], in the test on Hepatocyte [5] and in the test on Hepatocyte [7] were 50.6%, 67.1% and 13.7%, respectively. Also, the IC50 with Hepatocyte [3] was 97 µM. For the same compound, the Survival with Hepatocyte [4] is given as 34%; in the test on Hepatocyte [6], 45%; in the test with Hepatocyte [8], 50%.

On to `CC(C)=CCC[C@](C)(O[C@@H]1O[C@H](CO)[C@@H](O)[C@H](O)[C@H]1O)[C@H]1CC[C@]2(C)[C@@H]1[C@H](O)C[C@@H]1[C@@]3(C)CC[C@H](O)C(C)(C)[C@@H]3[C@@H](O[C@@H]3O[C@H](CO)[C@@H](O)[C@H](O)[C@H]3O)C[C@]12C` [GINSENOSIDE RG1], for which the Activity is given as 17.3% in the test with Hepatocyte [1], 16.7% with Hepatocyte [9] and 26.2% with Hepatocyte [10]. The “inhibition (INH)” value was found to be 40.6% in the test on Hepatocyte [2], 61.4% in the test with Hepatocyte [5] and 39.3% in the test on Hepatocyte [7]. The compound also yielded a 50% inhibitory concentration (IC50) with Hepatocyte [3] of 111 µM. Moreover, the Survival was found to be 41.6% in the test on Hepatocyte [4], 42% in the test on Hepatocyte [6] and 48.3% in the test on Hepatocyte [8].

In the case of `CC(C)=CCC[C@](C)(O[C@@H]1O[C@H](CO)[C@@H](O)[C@H](O)[C@H]1O)[C@H]1CC[C@]2(C)[C@@H]1[C@H](O)C[C@@H]1[C@@]3(C)CC[C@H](O)C(C)(C)[C@@H]3[C@@H](O[C@@H]3O[C@H](CO)[C@@H](O)[C@H](O)[C@H]3O[C@@H]3O[C@@H](C)[C@H](O)[C@@H](O)[C@H]3O)C[C@]12C` [GINSENOSIDE RE], the Activity was 15.9% with Hepatocyte [1], 8.9% in the test on Hepatocyte [9] and 31.9% in the test with Hepatocyte [10]. Also, the “inhibition (INH)” value worked out at 37% with Hepatocyte [2], 74.3% with Hepatocyte [5] and 21.1% in the test on Hepatocyte [7]. The same compound showed an IC50 in the test with Hepatocyte [3] of 119 µM. In addition, the figures for the Survival in the test with Hepatocyte [4], in the test on Hepatocyte [6] and in the test on Hepatocyte [8] were 36.4%, 41.2% and 52.4%, respectively.

In the case of `CC(=O)OC[C@H]1O[C@@H](O[C@H]2C[C@]3(C)[C@H](C[C@@H](O)[C@@H]4[C@@H]([C@]5(C)CC[C@@H](C(C)(C)O)O5)CC[C@]43C)[C@@]3(C)CC[C@H](O)C(C)(C)[C@H]23)[C@H](O[C@@H]2OC[C@@H](O)[C@H](O)[C@H]2O)[C@@H](O)[C@@H]1O` [GINSENOSIDE R2], the Activity with Hepatocyte [1] turned out to be 31.1%; in the test with Hepatocyte [9] it was 19%; with Hepatocyte [10], 61.3%. In addition, the “inhibition (INH)” value was 72.9% in the test with Hepatocyte [2], 143.8% with Hepatocyte [5] and 44.7% in the test on Hepatocyte [7]. The compound further had a half-inhibitory concentration (IC50) with Hepatocyte [3] of 63.2 µM. For the same compound, the Survival in the test with Hepatocyte [4] is reported as 43.2%; in the test with Hepatocyte [6] it was 51.7%; in the test with Hepatocyte [8], 72.9%.

`CC(C)=CCC[C@](C)(O[C@@H]1O[C@H](CO[C@@H]2OC[C@H](O)[C@H](O)[C@H]2O)[C@@H](O)[C@H](O)[C@H]1O)[C@H]1CC[C@]2(C)[C@@H]1[C@H](O)C[C@@H]1[C@@]3(C)CC[C@H](O[C@@H]4O[C@H](CO)[C@@H](O)[C@H](O)[C@H]4O[C@@H]4O[C@H](CO)[C@@H](O)[C@H](O)[C@H]4O)C(C)(C)[C@@H]3CC[C@]12C` [GINSENOSIDE RB2]: the Activity with Hepatocyte [1] is 21%; with Hepatocyte [9], 7.6%; in the test with Hepatocyte [10] it was 43.3%. Moreover, the entries for the “inhibition (INH)” value with Hepatocyte [2], in the test with Hepatocyte [5] and in the test with Hepatocyte [7] were 48.8%, 100.8% and 22.1%, respectively. This compound also came in with an IC50 with Hepatocyte [3] of 105 µM. In addition, the values for the Survival with Hepatocyte [4], in the test on Hepatocyte [6] and in the test on Hepatocyte [8] were 36.7%, 44.7% and 60.3%, respectively.

One may read the IC50 as the point on the concentration scale where inhibition reaches its midpoint.
